We go through twelve compounds from ChEMBL document CHEMBL3784946, “Antiviral Merosesquiterpenoids Produced by the Antarctic Fungus Aspergillus ochraceopetaliformis SCSIO 05702” (J Nat Prod, 2016).

In brackets after ≈: the same amount, converted by molar mass. Activity calls are given as the source filed them. The rule behind the calls is not given here.

One data set concerns Influenza A virus. In words: Antiviral activity against Influenza A virus H1N1 infected in MDCK cells assessed as inhibition of virus-induced cytopathic effect after 48 hrs by crystal violet staining-based microplate reader analysis. It is filed as functional, organism-based. Put shortly:
(§1)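 Confluent MDCK monolayers infected with influenza virus for 1 h at 37 °C. Virus was removed, and cells were kept in RPMI 1640 with 4 μg/mL trypsin plus graded compound concentrations for 48 h at 37 °C. Cells were then fixed in 4% formaldehyde and stained with 0.1% crystal violet, with absorbance read at 570 nm. IC50 is the concentration giving 50% […] at 48 h. Values are means of three independent experiments.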

The subject of another data set is Influenza A virus H3N2. Briefly: Antiviral activity against Influenza A virus H3N2 infected in MDCK cells assessed as inhibition of virus-induced cytopathic effect after 48 hrs by crystal violet staining-based microplate reader analysis. It is filed as functional, organism-based. Put shortly:
as §1

The nature of data set [1]: Cytotoxicity against MDCK cells after 48 hrs by crystal violet staining-based microplate reader analysis. The format is cell-based, Canis lupus familiaris. The note with it: dog. An outline of the steps: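 CC50 taken from the CPE-inhibition assay format on MDCK cells, with crystal violet read-out. Values are means ± SD of three independent experiments.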
Data set [2] is described as follows: Selectivity index, ratio of CC50 for MDCK cells to IC50 for Influenza A virus H1N1 infected in MDCK cells. The format is functional. Put shortly:
(§2)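 SI calculated as CC50 divided by IC50, both from the CPE-inhibition assay on MDCK cells. The underlying values are means of three independent experiments.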

Data set [3] is described as follows: Selectivity index, ratio of CC50 for MDCK cells to IC50 for Influenza A virus H3N2 infected in MDCK cells. It is filed as functional. An outline of the steps: as §2
The next data set relates to A549. Briefly: Cytotoxicity against human A549 cells assessed as reduction in cell viability after 72 hrs by CCK8 assay. It is filed as functional, cell-based. Put shortly:
(§3)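 Cells grown in RPMI or DMEM with 10% FBS and 1% penicillin/streptomycin at 37 °C under 5% CO2. Seeded at 400–800 cells/well and exposed to graded compound concentrations or solvent control for 72 h. Viability read by CCK-8 absorbance at 450 nm, and IC50 derived from dose–response curves.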
(In general: Formazan colour is commonly taken as a measure of viable cells.)

The next data set deals with U-937. In words: (§4) Cytotoxicity against human U937 cells assessed as reduction in cell viability after 72 hrs by CCK8 assay. It is filed as functional, cell-based. Put shortly: as §3
A further data set deals with HeLa. Briefly: Cytotoxicity against human HeLa cells assessed as reduction in cell viability after 72 hrs by CCK8 assay. It is filed as functional, cell-based. An outline of the steps:
as §3

For the next data set, the system named is HL-60. Briefly: Cytotoxicity against human HL60 cells assessed as reduction in cell viability after 72 hrs by CCK8 assay. The format is functional, cell-based. Put shortly: as §3
For the next data set, the system named is HT-29. Briefly: Cytotoxicity against human HT-29 cells assessed as reduction in cell viability after 72 hrs by CCK8 assay. The format is functional, cell-based. An outline of the steps:
as §3

For data set [4], the system named is Staphylococcus aureus. Briefly: Antibacterial activity against Staphylococcus aureus assessed as growth inhibition at 0.01 to 100 ug/ml after 24 hrs by agar dilution method. The format is functional, organism-based. Put shortly: (§5)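 Bacteria grown on LB agar plates at 37 °C. Samples were dissolved in DMSO and serially diluted 2-fold from 100 to 0.01 μg/mL. 5 μL of each dilution was loaded onto a 5 mm paper disk placed on the plate. After 24 h, inhibition zone diameters (mm) were recorded. MIC was the lowest concentration with no visible growth. Ciprofloxacin lactate served as positive control.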
(In agar dilution, organisms are placed on agar that contains the substance at set levels.)

The next data set relates to Escherichia coli. In words: Antibacterial activity against Escherichia coli assessed as growth inhibition at 0.01 to 100 ug/ml after 24 hrs by agar dilution method. The format is functional, organism-based. An outline of the steps: as §5
Data set [5] concerns Mycobacterium tuberculosis. In words: Antitubercular activity against Mycobacterium tuberculosis H37Ra assessed as growth inhibition at 100 ug/ml after 7 days by Alamar blue assay. It is filed as functional, organism-based. An outline of the steps: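 M. tuberculosis H37Ra exposed 7 days to material at 100 μg/mL (from 10 mg/mL DMSO stock; 1% v/v DMSO). Growth measured by Alamar Blue fluorescence, with inhibition expressed relative to bacteria-only controls.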

Data set [6] in a line: as §4. It is filed as functional, cell-based. The following applies: U-937, 72 h. Put shortly: as §3
In data set [7] the test system is Staphylococcus aureus. Briefly: Antibacterial activity against Staphylococcus aureus after 24 hrs by agar dilution method. It is filed as functional.
Data set [8] relates to Mycobacterium tuberculosis. In words: Antitubercular activity against Mycobacterium tuberculosis H37Ra after 7 days by Alamar blue assay. The format is functional. The following applies: 168 h. An outline of the steps:
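M. tuberculosis H37Ra exposed 7 days to 2-fold dilution series from 100 μg/mL downward (10 mg/mL DMSO stock; 1% v/v DMSO at top). Growth measured by Alamar Blue fluorescence.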
In general terms: Alamar Blue is a resazurin reagent that responds to reducing activity.

Consider `CC[C@H]1O[C@@H]2O[C@H](/C=C/C=C\C=C\c3oc(=O)cc(OC)c3C)[C@H](O)[C@]2(C)[C@@]1(C)O`, for which the IC50 – broadly, the concentration that gives 50% inhibition – with Influenza A virus was determined as 0.23 µM; with Influenza A virus H3N2, 0.66 µM. Also, in data set [1], the CC50 (in general, the concentration giving 50% cytotoxicity) at 48 h came to 0.54 µM. Besides, the “Ratio CC50/IC50” value was 2.35 in [2] and 0.81 in [3]. The outcome with A549, with U-937, in the data set with HeLa, in the data set on HL-60 and with HT-29 was inactive. The “growth inhibition (GI)” value (with Staphylococcus aureus [4]; in the data set on Escherichia coli; in data set [5]) was “inactive” throughout.

`CC(=O)O[C@H]1C(=O)[C@@]2(C)[C@H]([C@H](OC(=O)c3ccccc3)[C@]3(O)C[C@H](OC(=O)[C@H](O)[C@@H](NC(=O)c4ccccc4)c4ccccc4)C(C)=C1C3(C)C)[C@]1(OC(C)=O)CO[C@@H]1C[C@@H]2O` [PACLITAXEL]: the IC50 was found to be 0.00166 µM in data set [6] and 0.00304 µM in the data set on HT-29 (HT-29, 72 h).

Take `CO[C@H]1c2c(c(C)c(C)oc2=O)O[C@@]2(C)[C@H]1[C@@H](C)[C@]1(O)CC(=O)C(C)(C)C(=O)[C@@]1(O)[C@H]2O`: the IC50 in the data set on Influenza A virus was above 20 µM; in the data set with Influenza A virus H3N2 it was 12.2 µM. In addition, the CC50 at 48 h in data set [1] was 20.9 µM. The “Ratio CC50/IC50” value in [3] turned out to be 1.71. Also, the result in the data set with A549, in the data set on U-937, in the data set with HeLa, with HL-60 and with HT-29 was inactive. Further, the “growth inhibition (GI)” value (with Staphylococcus aureus [4]; with Escherichia coli; in data set [5]) was “inactive” each time.

Consider `CCOC(=O)C1=C[C@@H](OC(CC)CC)[C@H](NC(C)=O)[C@@H](N)C1` [OSELTAMIVIR], for which the IC50 was found to be 0.0169 µM with Influenza A virus and 0.0185 µM with Influenza A virus H3N2.

In the case of `Cc1oc(=O)c2c(c1C)O[C@@]1(C)[C@@H]([C@@H](C)[C@]3(O)CC(=O)C(C)(C)C(=O)[C@@]3(O)[C@H]1O)[C@H]2O`, the result with A549, in the data set with U-937, with HeLa, with HL-60 and in the data set on HT-29 was inactive. Also, the “growth inhibition (GI)” value (with Staphylococcus aureus [4]; with Escherichia coli; in data set [5]) was “inactive” throughout.

With `Cc1oc(=O)c2c(c1C)O[C@@]1(C)C(=C2)[C@@H](C)[C@]2(O)CC(=O)C(C)(C)C(=O)[C@@]2(O)[C@H]1O`, the outcome with A549, in the data set with U-937, in the data set with HeLa, in the data set on HL-60 and with HT-29 was inactive. Moreover, the “growth inhibition (GI)” value (with Staphylococcus aureus [4]; in the data set on Escherichia coli; in data set [5]) was “inactive” each time.

`Cc1oc(=O)c2c(c1C)O[C@@]1(C)[C@H](C2)[C@@H](C)[C@]2(O)CC(=O)C(C)(C)C(=O)[C@@]2(O)[C@H]1O`: the result in the data set with A549, in the data set on U-937, in the data set on HeLa, in the data set on HL-60 and in the data set on HT-29 was inactive. Moreover, the “growth inhibition (GI)” value (in the data set with Staphylococcus aureus [4]; in the data set on Escherichia coli; in data set [5]) was “inactive” each time.

Consider `CC[C@H]1O[C@@H]2O[C@@H]3[C@H](O)[C@@H](/C=C/C=C/c4oc(=O)cc(OC)c4C)O[C@@H]3[C@]2(C)[C@@]1(C)O`, for which the outcome with A549, with U-937, with HeLa, with HL-60 and with HT-29 was inactive. Moreover, the “growth inhibition (GI)” value (in the data set on Staphylococcus aureus [4]; in the data set with Escherichia coli; in data set [5]) was “inactive” in each case.

On to `Cc1oc(=O)c2c(c1C)O[C@]1(C)[C@H](O)C[C@@]3(O)C(C)(C)C(=O)CC[C@]3(C)[C@H]1C2`, for which the outcome with A549, in the data set on U-937, with HeLa, in the data set on HL-60 and with HT-29 was inactive. Also, the “growth inhibition (GI)” value (with Staphylococcus aureus [4]; in the data set on Escherichia coli; in [5]) was “inactive” each time.

As for `CC[C@H]1O[C@@H]2O[C@H](/C=C/C=C/C=C/c3oc(=O)cc(OC)c3C)[C@H](O)[C@]2(C)[C@@]1(C)O`, the IC50 was 0.54 µM in the data set with Influenza A virus and 0.84 µM in the data set with Influenza A virus H3N2. The compound also returned a CC50 at 48 h in data set [1] of 0.24 µM. Also, the “Ratio CC50/IC50” value amounted to 0.44 in [2] and 0.29 in data set [3]. In addition, the outcome in the data set with A549, in the data set on U-937, in the data set with HeLa, in the data set with HL-60 and in the data set with HT-29 was inactive. In addition, the “growth inhibition (GI)” value (in the data set on Staphylococcus aureus [4]; in the data set on Escherichia coli; in data set [5]) was “inactive” throughout.

`CC(O)C(=O)O.O=C(O)c1cn(C2CC2)c2cc(N3CCNCC3)c(F)cc2c1=O` [CIPROFLOXACIN LACTATE]: inhibition of growth against Staphylococcus aureus [7] (MIC) required 1.25 µg/mL.

Regarding `NNC(=O)c1ccncc1` [ISONIAZID], the MIC90 (in general, an inhibitory concentration at the 90% level, which refers to growth in some studies and to a panel of isolates in others) in [8] worked out at 2.04 µM (≈ 0.28 µg/mL).
